Results from different studies.
Compare with care: the assays were run in different laboratories.
ALK C1156Y: ALK tyrosine kinase receptor (ALK, Homo sapiens, UniProt Q9UM73, C1156Y)
ALK L1196M: ALK tyrosine kinase receptor (ALK, Homo sapiens, UniProt Q9UM73, L1196M)
ALK: ALK tyrosine kinase receptor (ALK, Homo sapiens, UniProt Q9UM73)

Structure (SMILES) | target | observed | method | tested at | remaining binding [%]
CC1CCCN1c1nccc(-c2cnn3ncccc23)n1 (stereo not drawn) | ALK C1156Y | binding | – | 1 µM | 48
Cc1cnc(Nc2ccc(C(=O)N3CCC(N4CCCC4)CC3)cc2)nc1-c1cc2ccccc2s1 | ALK C1156Y | binding | competition with immobilised ligand | 1 µM | 34
CCS(=O)(=O)c1cc2cc(C[C@](O)(CC(C)(C)c3ccc(F)cc3C(N)=O)C(F)(F)F)[nH]c2cn1 | ALK C1156Y | cell-free assay | competition with immobilised ligand | 1 µM | 96
N[C@H]1CCN(c2nccc(-c3cnn4ncccc34)n2)C1 | ALK L1196M | binding | – | 1 µM | 74
COCCOc1nc(-c2ccc(Cl)nc2)nc2c1CN(C(=O)c1ncn3ccccc13)CC2 | ALK L1196M | cell-free assay | competition with immobilised ligand | 0.1 µM | 100
O=C(Nc1c[nH]nc1C(=O)NC1CCNCC1)c1cc(F)cc(F)c1 | ALK L1196M | binding | competition with immobilised ligand | 1 µM | 100
Nc1c(C(=O)NCc2ccc(C(=O)NCCCC3CCCCC3)cc2)cnn1-c1ccccc1 | ALK | cell-free assay | competition with immobilised ligand | 0.1 µM | 100
Nc1ncc2c(n1)-c1c([nH]c3ccc(C#CC4CC4)cc13)CCCC2 | ALK L1196M | binding | competition with immobilised ligand | 1 µM | 86
CN(C)c1nccc(-c2cnn3ncccc23)n1 | ALK L1196M | binding | – | 1 µM | 100
COc1cnc(Nc2cccc(S(N)(=O)=O)c2)nc1N1CCN(c2ccccc2)C(=O)C1 | ALK | binding | competition with immobilised ligand | 1 µM | 100
F[C@@H]1CCN(c2nccc(-c3cnn4ncccc34)n2)C1 | ALK | binding | – | 1 µM | 100
CO[C@H]1CC[C@H](CNc2ccc(S(=O)(=O)NC(=O)c3ccc(N4CCN(CC5=C(c6ccc(Cl)cc6)CC(C)(C)CC5)CC4)cc3Oc3cnc4[nH]ccc4c3)cc2[N+](=O)[O-])CC1 | ALK | cell-free assay | competition with immobilised ligand | 1 µM | 100
C[C@@H]1CCN(c2nccc(-c3cnn4ncccc34)n2)C1 | ALK L1196M | binding | – | 1 µM | 100
O=C(NCCCN1CCOCC1)c1ccc(Nc2nccc(-c3cc4ccccc4s3)n2)cc1 | ALK L1196M | binding | competition with immobilised ligand | 1 µM | 100
Cc1noc([C@H]2C[C@@H](c3ccc(C(F)(F)F)cc3)CN(C(=O)N3CCS(=O)(=O)C3)C2)n1 | ALK L1196M | cell-free assay | competition with immobilised ligand | 1 µM | 100
C=CC(=O)N1CCC(C(=O)NCC(=O)N2CCN(c3nc(-c4cnc(N)nc4C(F)F)nc(N4CCOCC4)n3)CC2)CC1 | ALK L1196M | binding | competition with immobilised ligand | 1 µM | 79
Cc1c(NC(=O)c2cc(C(N)=O)nc3cc(F)ccc23)c(C(F)(F)F)nn1Cc1ccc(C(C)(C)C)cc1 | ALK | cell-free assay | competition with immobilised ligand | 1 µM | 96
CNC(=O)[C@@H]1CC[C@@H](n2c(-c3ccc4cnccc4c3)nc3ccc(C(=O)NCc4cccc(C(N)=O)c4)cc32)C1 | ALK L1196M | binding | competition with immobilised ligand | 1 µM | 100
